Key:
Conditions in all cases: in vivo; call rule not given here
Liver [1] = experiment: Drug level in iv dosed dog liver by gamma-scintillation counting analysis; assay type: ADME, organism-based, Canis lupus familiaris
In short: (§1)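 Carbon-11-labeled hydantoin, 1–59 mCi of final product, dissolved in 1–1.5% aqueous NaOH and given iv to dogs. Distribution imaged serially for up to 2 hr or more with a scintillation camera fitted with a pinhole collimator (1-cm hyperbolic aperture), with whole-body scintiphotos at about 5 and 30 min. Readout is qualitative to semiquantitative; no coincidence imaging.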

[2] = Drug level in iv dosed dog lung by gamma-scintillation counting analysis; assay type: ADME, organism-based, Canis lupus familiaris; in short: as §1
[3] = Drug excretion in iv dosed dog urine by gamma-scintillation counting analysis; assay type: ADME, organism-based, Canis lupus familiaris; in short: as §1
[4] = Drug level in iv dosed dog kidney by gamma-scintillation counting analysis; assay type: ADME, organism-based, Canis lupus familiaris; in short: as §1
Canis familiaris [5] = experiment: Drug level in iv dosed dog by gamma-scintillation counting analysis; assay type: ADME, organism-based, Canis lupus familiaris; in short: as §1
[6] = Drug excretion in iv dosed dog bile after 5 to 30 mins by gamma-scintillation counting analysis; assay type: ADME, organism-based, Canis lupus familiaris; in short: as §1
Brain [7] = experiment: Drug level in iv dosed dog brain after 5 to 30 mins by gamma-scintillation counting analysis; assay type: ADME, organism-based, Canis lupus familiaris; in short: as §1
[8] = Drug level in iv dosed dog vein by gamma-scintillation counting analysis; assay type: ADME, organism-based, Canis lupus familiaris; in short: as §1
[9] = Drug level in iv dosed dog mesenteric fat after 40 mins by gamma-scintillation counting analysis; assay type: ADME, organism-based, Canis lupus familiaris
In short: (§2)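 Dogs received the 11C-labeled hydantoin iv in 1–1.5% aqueous NaOH. Organs and tissues were taken at necropsy 40 min after dosing and placed at fixed geometrical positions in front of a thallium-activated NaI scintillation detector. Detected scintillation events gave quantitative estimates of tissue activity.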

Brain [10] = experiment: Drug level in iv dosed dog brain after 40 mins by gamma-scintillation counting analysis; assay type: ADME, organism-based, Canis lupus familiaris; in short: as §2
[11] = Drug level in iv dosed dog omentum after 40 mins by gamma-scintillation counting analysis; assay type: ADME, organism-based, Canis lupus familiaris; in short: as §2
[12] = Drug level in iv dosed dog kidney after 40 mins by gamma-scintillation counting analysis; assay type: ADME, organism-based, Canis lupus familiaris; in short: as §2
[13] = Drug excretion in iv dosed dog bile by gamma-scintillation counting analysis; assay type: ADME, organism-based, Canis lupus familiaris; in short: as §1
[14] = Drug level in iv dosed dog pancreas after 40 mins by gamma-scintillation counting analysis; assay type: ADME, organism-based, Canis lupus familiaris; in short: as §2
[15] = Drug level in iv dosed dog blood after 40 mins by gamma-scintillation counting analysis; assay type: ADME, organism-based, Canis lupus familiaris; in short: as §2
[16] = Drug level in iv dosed dog stomach after 40 mins by gamma-scintillation counting analysis; assay type: ADME, organism-based, Canis lupus familiaris; in short: as §2
[17] = Drug level in iv dosed dog skeletal muscle after 40 mins by gamma-scintillation counting analysis; assay type: ADME, organism-based, Canis lupus familiaris, Muscle tissue; in short: as §2
[18] = Drug level in iv dosed dog cerebrospinal fluid after 40 mins by gamma-scintillation counting analysis; assay type: ADME, organism-based, Canis lupus familiaris; in short: as §2
[19] = Drug level in iv dosed dog heart after 40 mins by gamma-scintillation counting analysis; assay type: ADME, organism-based, Canis lupus familiaris; in short: as §2
Liver [20] = experiment: Drug level in iv dosed dog liver after 40 mins by gamma-scintillation counting analysis; assay type: ADME, organism-based, Canis lupus familiaris; in short: as §2
Brain [21] = experiment: Drug level in iv dosed dog brain by gamma-scintillation counting analysis; assay type: ADME, organism-based, Canis lupus familiaris; in short: as §1
[22] = Drug level in iv dosed dog lung after 40 mins by gamma-scintillation counting analysis; assay type: ADME, organism-based, Canis lupus familiaris; in short: as §2
Nucleic Acid [23] = experiment: Ratio of drug level in iv dosed dog kidney to temporal muscle after 80 mins by gamma-scintillation counting analysis; assay type: ADME, organism-based, Canis lupus familiaris
In short: (§3)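 Dogs were dosed iv with 11C-labeled hydantoin. Tissues and fluids were collected at necropsy 73 or 80 min post-dose and counted at fixed geometry in front of a thallium-activated NaI scintillation detector. Values are cpm/g of tissue divided by cpm/g of temporal muscle.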

Nucleic Acid [24] = experiment: Ratio of drug level in iv dosed dog pancreas to temporal muscle after 80 mins by gamma-scintillation counting analysis; assay type: ADME, organism-based, Canis lupus familiaris; in short: as §3
Nucleic Acid [25] = experiment: Ratio of drug level in iv dosed dog bile to temporal muscle after 80 mins by gamma-scintillation counting analysis; assay type: ADME, organism-based, Canis lupus familiaris; in short: as §3
Nucleic Acid [26] = experiment: Ratio of drug level in iv dosed dog brain to temporal muscle after 80 mins by gamma-scintillation counting analysis; assay type: ADME, organism-based, Canis lupus familiaris; in short: as §3
Nucleic Acid [27] = experiment: Ratio of drug level in iv dosed dog mesenteric fat to temporal muscle after 80 mins by gamma-scintillation counting analysis; assay type: ADME, organism-based, Canis lupus familiaris; in short: as §3
Canis familiaris [28] = experiment: Drug level in iv dosed dog after 5 to 30 mins by gamma-scintillation counting analysis; assay type: ADME, organism-based, Canis lupus familiaris; in short: as §1
[29] = Drug excretion in iv dosed dog urine after 1 hr by gamma-scintillation counting analysis; assay type: ADME, organism-based, Canis lupus familiaris
Nucleic Acid [30] = experiment: Ratio of drug level in iv dosed dog blood to temporal muscle after 80 mins by gamma-scintillation counting analysis; assay type: ADME, organism-based, Canis lupus familiaris; in short: as §3
Nucleic Acid [31] = experiment: Ratio of drug level in iv dosed dog stomach to temporal muscle after 80 mins by gamma-scintillation counting analysis; assay type: ADME, organism-based, Canis lupus familiaris; in short: as §3
Nucleic Acid [32] = experiment: Ratio of drug level in iv dosed dog spleen to temporal muscle after 80 mins by gamma-scintillation counting analysis; assay type: ADME, organism-based, Canis lupus familiaris; in short: as §3
Nucleic Acid [33] = experiment: Ratio of drug level in iv dosed dog liver to temporal muscle after 80 mins by gamma-scintillation counting analysis; assay type: ADME, organism-based, Canis lupus familiaris; in short: as §3
Nucleic Acid [34] = experiment: Ratio of drug level in iv dosed dog lung to temporal muscle after 80 mins by gamma-scintillation counting analysis; assay type: ADME, organism-based, Canis lupus familiaris; in short: as §3
Nucleic Acid [35] = experiment: Ratio of drug level in iv dosed dog washed heart to temporal muscle after 80 mins by gamma-scintillation counting analysis; assay type: ADME, organism-based, Canis lupus familiaris
In short: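 Dogs received the [11C]-labeled hydantoin intravenously. At necropsy 80 min post-injection, the heart was washed and collected with temporal muscle. Each sample was placed at a fixed position before a thallium-activated NaI scintillation detector. The ratio is cpm/g tissue over cpm/g temporal muscle.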

| SMILES | Drug uptake (Liver [1]) | Drug uptake [2] | Drug excretion [3] | Drug uptake [4] | Drug uptake (Canis familiaris [5]) | Drug excretion [6] | Drug uptake (Brain [7]) | Drug excretion [13] | Drug uptake (Brain [21]) | other results |
| --- | --- | --- | --- | --- | --- | --- | --- | --- | --- | --- |
| CSCCC1NC(=O)N[11C]1=O (stereo unspecified) | Active | Active | metabolite_detected | Active | Active |  |  |  |  |  |
| CCC1(CC)NC(=O)N[11C]1=O | Active | Active | metabolite_detected | Active | Active | metabolite_notdetected | Not Active |  |  |  |
| CCCC1(CCC)NC(=O)N[11C]1=O | Active | Active | metabolite_detected | Active | Active | metabolite_notdetected | Not Active |  |  |  |
| CC(C)CC1(CC(C)C)NC(=O)N[11C]1=O | Active | Active | metabolite_detected | Active | Active | metabolite_notdetected | Not Active |  |  |  |
| CC1(CCC(=O)O)NC(=O)N[11C]1=O (stereo unspecified) | Active | Active | metabolite_detected | Active | Active | metabolite_notdetected | Not Active |  |  | Drug uptake [8]: Active |
| O=C1N[11C](=O)C(c2ccccc2)(c2ccccc2)N1 |  |  | metabolite_detected | Active |  |  |  | metabolite_detected | Active | Drug uptake [9]: Active; Drug uptake (Brain [10]): Active; Drug uptake [11]: Active; Drug uptake [12]: Active; Drug uptake [14]: Active; Drug uptake [15]: Active; Drug uptake [16]: Active; Drug uptake [17]: Active; Drug uptake [18]: Active; Drug uptake [19]: Active; Drug uptake (Liver [20]): Active; Drug uptake [22]: Active |
| O=C1N[11C](=O)C(c2ccc(Cl)cc2)(c2ccc(Cl)cc2)N1 |  |  | metabolite_detected | Active |  |  |  | metabolite_detected | Active |  |
| O=C1N[11C](=O)C(c2ccccc2)N1c1ccccc1 (stereo unspecified) |  |  | metabolite_detected | Active |  |  |  | metabolite_detected | Active |  |
| O=C1NC(c2ccccc2)[11C](=O)N1 (stereo unspecified) |  |  |  |  |  |  |  |  |  | Ratio (Nucleic Acid [23]): 1.91; Ratio (Nucleic Acid [24]): 0.63; Ratio (Nucleic Acid [25]): 0.83; Ratio (Nucleic Acid [26]): 0.73; Ratio (Nucleic Acid [27]): 0.25; Drug uptake (Canis familiaris [28]): Active; Drug excretion [29]: metabolite_detected; Ratio (Nucleic Acid [30]): 0.93; Ratio (Nucleic Acid [31]): 0.76; Ratio (Nucleic Acid [32]): 0.81; Ratio (Nucleic Acid [33]): 2.25; Ratio (Nucleic Acid [34]): 1.05; Ratio (Nucleic Acid [35]): 0.71 |

From ChEMBL document CHEMBL3272253, “Relationship of molecular structure to in vivo scintigraphic distribution patterns of carbon-11 labeled compounds. 3. (11C)Hydantoins” (J Med Chem, 1976)
